Results reported in ChEMBL document CHEMBL1629690, “Development of hexadecyloxypropyl tenofovir (CMX157) for treatment of infection caused by wild-type and nucleoside/nucleotide-resistant HIV” (Antimicrob Agents Chemother, 2010).

Legend:
PBMC [1] = assay: Cellular uptake in PHA/IL-2-stimulated human PBMC at 1 uM assessed as TFV-monophosphate level after 24 hrs by MS/MS analysis; format: ADME, cell-based
Summary of the method: (§1)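 PHA-stimulated (4 μg/ml PHA, 48 to 72 h; 20 U/ml rhIL-2) human PBMCs at 2 × 10^6 cells/ml in RPMI 1640 with 15% FBS, given tenofovir or prodrug (final 0.01 to 10 μM) for 24 h at 37°C. Cells washed three times in cold 0.9% NaCl, counted, and 1 × 10^7 cell aliquots pelleted. TFV, TFV-MP and TFV-PP were separated by ion-pairing reverse-phase LC and detected by positive-ion electrospray MS. Output is pmol per 10^6 cells.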

PBMC [2] = assay: Cellular uptake in PHA/IL-2-stimulated human PBMC at 1 uM assessed as TFV-diphosphate level after 24 hrs by MS/MS analysis; format: ADME, cell-based; summary of the method: as §1
PBMC [3] = assay: Cellular uptake in PHA/IL-2-stimulated human PBMC at 10 uM assessed as TFV-monophosphate after 24 hrs by MS/MS analysis; format: ADME, cell-based; summary of the method: as §1
[4] = Cytotoxicity against human dendritic cells after 24 hrs by XTT assay; format: cell-based
Summary of the method: (§2)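 Six-concentration growth-inhibition test: 10 to 0.032 μM for the prodrug and TDF, up to 100 μM for TFV, with Triton X-100 run in parallel. Cell lines were split 1:2 the day before and seeded at 5 × 10^3 to 2 × 10^4 cells/well, with adherent lines left overnight. Dendritic cells were derived with GM-CSF/IL-4 for 7 days, then LPS 10 ng/ml for 2 days. Viability was read by XTT.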

PBMC [5] = assay: Cytotoxicity against PHA/IL-2-stimulated human PBMC after 24 hrs by XTT assay; format: cell-based; summary of the method: as §2
[6] = Cytotoxicity against human HuH7 cells after 24 hrs by XTT assay; format: cell-based; conditions: huh-7, 24 h; summary of the method: as §2
[7] = tested on: Human immunodeficiency virus 1; assay: Antiviral activity against HIV1 NL 4-3 expressing wild type reverse transcriptase infected in human PBMC by ELISA; format: functional, organism-based; conditions: Human immunodeficiency virus 1, NL 4-3
Summary of the method: (§3)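 Fresh donor PBMCs, HIV- and HBV-seronegative, were stimulated with 4 μg/ml PHA for 48 to 72 h and kept on 20 U/ml rhIL-2. Cells pooled from at least two donors were seeded at 5 × 10^4 per well and infected at MOI ~0.1. Nine compound concentrations were run in triplicate wells for 7 days.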

[8] = tested on: Human immunodeficiency virus 1; assay: Antiviral activity against HIV1 7324-1 harboring reverse transcriptase 41L/67N/69N/70R/215F/219E mutant gene infected in human PBMC by ELISA; format: functional, organism-based; conditions: Human immunodeficiency virus 1, 7324-1
Summary of the method: (§4)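 Fresh PBMCs pooled from at least two HIV- and HBV-seronegative donors, stimulated with PHA 4 μg/ml for 48–72 h and kept in rhIL-2 20 U/ml. Seeded at 5 × 10^4 cells/well and infected with RT-mutant HIV-1 clones at MOI ~0.1. Nine compound concentrations, triplicate wells, 7-day incubation. EC50 reported as mean ± SD of one to three independent experiments.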

[9] = tested on: Human immunodeficiency virus 1; assay: Antiviral activity against HIV1 8415-2 harboring reverse transcriptase 65R/184V mutant gene infected in human PBMC by ELISA; format: functional, organism-based; conditions: Human immunodeficiency virus 1, 8415-2; summary of the method: as §4
PBMC [10] = assay: Cellular uptake in human PBMC at 1 uM assessed as TFV-diphosphate level after 24 hrs by MS/MS analysis; format: ADME, cell-based
Summary of the method: (§5)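 Human PBMCs, unstimulated or PHA/IL-2-stimulated, at 2 × 10^6 cells/ml in RPMI 1640 with 15% FBS, exposed 24 h at 37°C to final 0.01, 0.1, 1.0 or 10 μM of the prodrug, or 1.0 or 10 μM tenofovir. After cold saline washes the cells were counted and 1 × 10^7-cell pellets made. TFV, TFV-MP and TFV-PP were measured by ion-pairing LC with positive-ion electrospray MS as pmol/10^6 cells.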

PBMC [11] = assay: Cellular uptake in human PBMC at 10 uM assessed as TFV-monophosphate after 24 hrs by MS/MS analysis; format: ADME, cell-based; summary of the method: as §5
PBMC [12] = assay: Cellular uptake in human PBMC at 10 uM assessed as TFV-diphosphate after 24 hrs by MS/MS analysis; format: ADME, cell-based; summary of the method: as §5
[13] = tested on: Human immunodeficiency virus 1; assay: Antiviral activity against HIV1 subtype A isolate 92UG029 infected in human PBMC after 48 to 72 hrs by MTS assay; format: functional, organism-based; conditions: Human immunodeficiency virus 1, isolate 92UG029; summary of the method: as §3
[14] = tested on: Human immunodeficiency virus 1; assay: Antiviral activity against HIV1 subtype A isolate 92UG037 infected in human PBMC after 48 to 72 hrs by MTS assay; format: functional, organism-based; conditions: Human immunodeficiency virus 1, isolate 92UG037; summary of the method: as §3
[15] = tested on: Human immunodeficiency virus 1; assay: Antiviral activity against HIV1 subtype C isolate 92BR025 infected in human PBMC after 48 to 72 hrs by MTS assay; format: functional, organism-based; conditions: Human immunodeficiency virus 1, isolate 92BR025; summary of the method: as §3
[16] = tested on: Human immunodeficiency virus 1; assay: Antiviral activity against HIV1 subtype D isolate 92UG001 infected in human PBMC after 48 to 72 hrs by MTS assay; format: functional, organism-based; conditions: Human immunodeficiency virus 1, isolate 92UG001; summary of the method: as §3
[17] = tested on: Human immunodeficiency virus 1; assay: Antiviral activity against HIV1 subtype D isolate 92UG024 infected in human PBMC after 48 to 72 hrs by MTS assay; format: functional, organism-based; conditions: Human immunodeficiency virus 1, isolate 92UG024; summary of the method: as §3
[18] = tested on: Human immunodeficiency virus 1; assay: Antiviral activity against HIV1 subtype E isolate 93TH073 infected in human PBMC after 48 to 72 hrs by MTS assay; format: functional, organism-based; conditions: Human immunodeficiency virus 1, isolate 93TH073; summary of the method: as §3
[19] = tested on: Human immunodeficiency virus 1; assay: Antiviral activity against HIV1 subtype E isolate CMU06 infected in human PBMC after 48 to 72 hrs by MTS assay; format: functional, organism-based; conditions: Human immunodeficiency virus 1, isolate CMU06; summary of the method: as §3
[20] = tested on: Human immunodeficiency virus 1; assay: Antiviral activity against HIV1 subtype E isolate CMU08 infected in human PBMC after 48 to 72 hrs by MTS assay; format: functional, organism-based; conditions: Human immunodeficiency virus 1, isolate CMU08; summary of the method: as §3
[21] = tested on: Human immunodeficiency virus 1; assay: Antiviral activity against HIV1 subtype F isolate 93BR019 infected in human PBMC after 48 to 72 hrs by MTS assay; format: functional, organism-based; conditions: Human immunodeficiency virus 1, isolate 93BR019; summary of the method: as §3
[22] = tested on: Human immunodeficiency virus 1; assay: Antiviral activity against HIV1 subtype F isolate 93BR020 infected in human PBMC after 48 to 72 hrs by MTS assay; format: functional, organism-based; conditions: Human immunodeficiency virus 1, isolate 93BR020; summary of the method: as §3
[23] = tested on: Human immunodeficiency virus 1; assay: Antiviral activity against HIV1 subtype G isolate G3 infected in human PBMC after 48 to 72 hrs by MTS assay; format: functional, organism-based; conditions: Human immunodeficiency virus 1, isolate G3; summary of the method: as §3
[24] = tested on: Human immunodeficiency virus 1; assay: Antiviral activity against HIV1 group O isolate BCF02 infected in human PBMC after 48 to 72 hrs by MTS assay; format: functional, organism-based; conditions: Human immunodeficiency virus 1, isolate BCF02; summary of the method: as §3
[25] = tested on: Human immunodeficiency virus 2; assay: Antiviral activity against HIV2 isolate CDC310319 infected in human PBMC after 48 to 72 hrs by MTS assay; format: functional, organism-based; conditions: Human immunodeficiency virus 2, isolate CDC310319; summary of the method: as §3
PBMC [26] = assay: Cytotoxicity against human PBMC up to 1000 nM by MTS assay; format: cell-based
[27] = tested on: Human immunodeficiency virus 1; assay: Antiviral activity against HIV1 subtype A isolate 92UG037 infected in human MDM […] by MTS assay; format: functional, organism-based; conditions: Human immunodeficiency virus 1, isolate 92UG037
[28] = tested on: Human immunodeficiency virus 1; assay: Antiviral activity against HIV1 subtype B isolate ADA infected in human MDM […] by MTS assay; format: functional, organism-based; conditions: Human immunodeficiency virus 1, isolate ADA
[29] = Cytotoxicity against human MDM up to 1000 nM by MTS assay; format: cell-based

SMILES | Drug uptake (PBMC [2]) [pmol/10^6 cells] | Activity [4] | Activity (PBMC [5]) | Activity [6] | EC50 [7] [nM] | EC50 [8] [nM] | EC50 [9] [nM] | Drug uptake (PBMC [10]) [pmol/10^6 cells] | Drug uptake (PBMC [11]) [pmol/10^6 cells] | Drug uptake (PBMC [12]) [pmol/10^6 cells] | EC50 [13] [nM] | EC50 [14] [nM] | EC50 [15] [nM] | EC50 [16] [nM] | EC50 [17] [nM] | EC50 [18] [nM] | EC50 [19] [nM] | EC50 [20] [nM] | EC50 [21] [nM] | EC50 [22] [nM] | also measured
C[C@H](Cn1cnc2c(N)ncnc21)OCP(=O)(O)O [TENOFOVIR ANHYDROUS] | 0.05 | Non-toxic | Non-toxic | Non-toxic | 300 | 6500 | 1000 | 0.05 | 0.05 | 0.15 |  |  |  |  |  |  |  |  |  |  | Drug uptake (PBMC [1]; BLD = below limit of detection): BLD; Drug uptake (PBMC [3]; BLD = below limit of detection): BLD
CCCCCCCCCCCCCCCCOCCCOP(=O)(O)CO[C@H](C)Cn1cnc2c(N)ncnc21 [TENOFOVIR EXALIDEX] | 1.7 | Non-toxic | Non-toxic | Non-toxic | 1.5 | 3.8 | 1.8 | 0.22 | 0.12 | 1.1 | 3.3 | 3.3 | 2.8 | 2.1 | 2.1 | 2.3 | 2.3 | 2.3 | 2.7 | 2.7 | Drug uptake (PBMC [1]): 0.3 pmol/10^6 cells; Drug uptake (PBMC [3]): 0.9 pmol/10^6 cells; EC50 [23]: 2.2 nM; EC50 [24]: 5 nM; EC50 [25]: 3.5 nM; Activity (PBMC [26]): Non-toxic; EC50 [27]: 1.3 nM; EC50 [28]: 3.1 nM; Activity [29]: Non-toxic
Cc1cn([C@H]2C[C@H](N=[N+]=[N-])[C@@H](CO)O2)c(=O)[nH]c1=O [ZIDOVUDINE] |  |  |  |  | 0.53 | 330 | 1.8 |  |  |  | 14 | 14 | 4.9 | 6.3 | 6.3 | 5.5 | 5.5 | 5.5 | 9.6 | 9.6 | EC50 [23]: 4.7 nM; EC50 [24]: 1.7 nM; EC50 [25]: 9.3 nM; Activity (PBMC [26]): Non-toxic; EC50 [27]: 1.3 nM; EC50 [28]: 2.7 nM; Activity [29]: Non-toxic
